Test results from ChEMBL document CHEMBL1140321, “Synthesis and biological evaluation of acyclic 3-[(2-hydroxyethoxy)methyl] analogues of antiviral furo- and pyrrolo[2,3-d]pyrimidine nucleosides” (J Med Chem, 2005).

Tests used:
[1] = test system: HEL; experiment: Concentration required to inhibit human cytomegalovirus strain AD169 induced cytopathogenicity in HEL cells by 50%; assay type: functional, cell-based
[2] = test system: HEL; experiment: Concentration required to inhibit human cytomegalovirus strain Davis induced cytopathogenicity in HEL cells by 50%; assay type: functional, cell-based
[3] = test system: HEL; experiment: Concentration required to inhibit herpes simplex virus type 2 induced cytopathogenicity in HEL cells by 50%; assay type: functional, cell-based; settings: Homo sapiens
[4] = test system: HEL; experiment: Concentration required to inhibit herpes simplex virus type 1 induced cytopathogenicity in HEL cells by 50%; assay type: functional, cell-based; settings: Homo sapiens
[5] = test system: HEL; experiment: Concentration required to inhibit cell proliferation in HEL cells by 50%; assay type: functional; settings: Homo sapiens
[6] = test system: HEL; experiment: Concentration required to inhibit Varicella-Zoster virus (strain OKA) induced cytopathogenicity in HEL cells by 50%; assay type: functional, cell-based; settings: Homo sapiens
[7] = test system: CCRF-CEM; experiment: Concentration required to inhibit human immunodeficiency virus-2 (strain ROD) induced cytopathogenicity in CEM cells by 50%; assay type: functional, cell-based
Method in brief: (§1)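 Human CEM cells (~3 × 10^5 cells/cm³) were infected with 100 CCID50/mL of HIV-1(IIIB) or HIV-2(ROD) and seeded into wells with compound dilutions. After 4 days at 37 °C, HIV-induced giant-cell formation was examined microscopically and EC50 was taken as the concentration giving 50% inhibition.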

[8] = test system: CCRF-CEM; experiment: Concentration required to inhibit human immunodeficiency virus-1 (strain IIIb) induced cytopathogenicity in CEM cells by 50%; assay type: functional, cell-based; method in brief: as §1
[9] = test system: HEL; experiment: Concentration required to inhibit vesicular stomatitis virus induced cytopathogenicity in HEL cells by 50%; assay type: functional, cell-based; settings: Homo sapiens
[10] = test system: HEL; experiment: Concentration required to cause a microscopically visible alteration of cell morphology in HEL cells; assay type: functional; settings: Homo sapiens
[11] = test system: HEL; experiment: Concentration required to inhibit Varicella-Zoster virus (strain 07/1) induced cytopathogenicity in HEL cells by 50%; assay type: functional, cell-based; settings: Homo sapiens
[12] = test system: HEL; experiment: Concentration required to inhibit vaccinia virus induced cytopathogenicity in HEL cells by 50%; assay type: functional, cell-based; settings: Homo sapiens
[13] = test system: HEL; experiment: Concentration required to inhibit HEL cell proliferation by 50%; assay type: functional; settings: Homo sapiens

Row | Structure (SMILES) | EC50 [1] [µM] | EC50 [2] [µM] | EC50 [3] [µM] | EC50 [4] [µM] | CC50 [5] [µM] | EC50 [6] [µM] | EC50 [7] [µM] | EC50 [8] [µM] | EC50 [9] [µM] | MCC [10] [µM] | EC50 [11] [µM] | EC50 [12] [µM] | CC50 [13] [µM]
1 | CCCCCCCCc1cc2cn(COCCO)c(=O)nc2o1 | 31 | 10 | > 16 | > 16 | > 200 | 11 | > 50 | > 50 | > 16 | ≥ 80 | > 16 | > 16 | –
2 | CCCCCCCc1cc2cn(COCCO)c(=O)nc2o1 | > 80 | > 80 | > 200 | > 200 | 140 | > 80 | > 50 | > 50 | > 200 | 400 | > 80 | > 200 | –
3 | CCCCCCCc1cc2cn(COCCO)c(O)nc-2n1 | > 400 | 400 | > 200 | > 200 | 119 | 149 | > 250 | > 250 | > 200 | ≥ 400 | 156 | > 200 | –
4 | CCCCC#Cc1cc2cn(COCCO)c(=O)nc2o1 | > 100 | > 100 | > 200 | > 200 | > 50 | > 50 | > 50 | > 50 | > 200 | > 100 | > 50 | > 200 | –
5 | CCCCCCCCCCCc1cc2cn(COCCO)c(=O)nc2o1 | > 16 | > 16 | > 40 | > 40 | 132 | > 16 | > 250 | > 250 | > 40 | 80 | > 16 | > 40 | –
6 | CCCCc1cc2cn(COCCO)c(=O)nc2o1 | > 400 | > 400 | > 400 | > 400 | > 200 | ≥ 100 | > 250 | > 250 | > 400 | > 400 | > 400 | > 400 | –
7 | CCCCCC#Cc1cc2cn(COCCO)c(=O)nc2o1 | > 20 | 58 | > 200 | > 200 | > 50 | > 50 | > 50 | > 50 | > 200 | ≥ 100 | > 50 | > 200 | –
8 | CCCCCCCC#Cc1cc2cn(COCCO)c(=O)nc2o1 | > 20 | > 20 | > 40 | > 40 | > 50 | > 20 | > 10 | > 10 | > 40 | 200 | > 20 | > 40 | –
9 | CCCCc1cc2cn(COCCO)c(O)nc-2n1 | > 400 | > 400 | > 400 | > 400 | > 200 | > 400 | > 250 | > 250 | > 400 | > 400 | > 400 | > 400 | –
10 | CCCCCCCCCc1cc2cn(COCCO)c(=O)nc2o1 | > 400 | > 400 | > 200 | > 200 | ≥ 100 | 41 | > 250 | > 250 | > 200 | ≥ 16 | 10 | > 200 | –
11 | CCCCCCC#Cc1cc2cn(COCCO)c(=O)nc2o1 | 40 | > 20 | > 200 | > 200 | > 50 | 100 | – | > 50 | > 200 | > 200 | 100 | > 200 | –
12 | O=c1nc2occc2cn1COCCO | > 400 | > 400 | > 400 | > 400 | > 200 | > 100 | > 250 | > 250 | > 400 | > 400 | > 400 | > 400 | –
13 | C#Cc1cn(COCCO)c(=O)[nH]c1=O | > 400 | > 400 | > 400 | > 400 | – | > 400 | > 250 | > 250 | > 400 | > 400 | > 400 | > 400 | > 200
